Activity calls are given as the source filed them. No cut-off for these calls is given here.
Columns and labels:
Type in all cases: cell-based
[1] = target: Nuclear receptor subfamily 4 group A member 2 (Homo sapiens) (UniProt P43354); assay: Modulation of full length human Nurr1 expressed in HEK293T cells co-transfected with luciferase reporter plasmid harboring NurRE response element assessed as increase in luciferase activity incubated for 18 hrs by luciferase-reporter gene assay; details: filed as modulator, dose 0.002-200 µM
Nuclear receptor subfamily 4 group A member 2 (Homo sapiens), sequence (P43354 whole entry): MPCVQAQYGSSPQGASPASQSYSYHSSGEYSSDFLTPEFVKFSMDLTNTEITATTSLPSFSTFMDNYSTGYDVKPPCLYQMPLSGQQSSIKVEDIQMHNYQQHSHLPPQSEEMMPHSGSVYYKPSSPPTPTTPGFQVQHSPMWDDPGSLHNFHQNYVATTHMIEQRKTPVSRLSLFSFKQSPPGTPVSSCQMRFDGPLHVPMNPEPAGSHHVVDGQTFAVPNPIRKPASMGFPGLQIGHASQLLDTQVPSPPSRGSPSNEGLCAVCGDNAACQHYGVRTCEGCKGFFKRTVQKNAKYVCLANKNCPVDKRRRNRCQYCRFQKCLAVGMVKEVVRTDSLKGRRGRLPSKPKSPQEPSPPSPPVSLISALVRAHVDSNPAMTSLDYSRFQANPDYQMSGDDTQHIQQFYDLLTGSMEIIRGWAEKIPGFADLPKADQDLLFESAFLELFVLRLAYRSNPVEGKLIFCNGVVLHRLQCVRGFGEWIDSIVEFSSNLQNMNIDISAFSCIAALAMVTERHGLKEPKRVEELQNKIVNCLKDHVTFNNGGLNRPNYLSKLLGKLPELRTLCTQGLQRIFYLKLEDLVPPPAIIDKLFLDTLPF
Method in brief: (§1)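 Full-length Nurr1 plasmid, alone (2 μg) or 1 μg plus full-length RXRα (1 μg), cotransfected with 3xNBRE- or 3xNurRE-luciferase reporter (6 μg) using Lipofectamine 2000, 18 h. Cells replated at 10,000/well for 4 h. Four ligand concentrations, or vehicle (water, ethanol or DMSO), added in quadruplicate for 18 h. Luciferase read. Fold change vs vehicle, mean ± s.e.m., one-way ANOVA vs vehicle.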

[2] = target: Nuclear receptor subfamily 4 group A member 2 (Homo sapiens) (UniProt P43354); assay: Modulation of full length human Nurr1 expressed in SKNBE(2) cells co-transfected with RXRalpha and luciferase reporter plasmid harboring NurRE response element assessed as increase in luciferase activity incubated for 18 hrs by luciferase-reporter gene assay; details: SKNBE2, filed as modulator, dose 0.0002-200 µM
Method in brief: (§2)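 SK-N-BE(2)-C cells were kept in 1:1 EMEM/F12 with 10% FBS at 37°C and 5% CO2. They were cotransfected with full-length Nurr1 (1 μg), full-length RXRα (1 μg) and 3xNBRE- or 3xNurRE-luc reporter (6 μg) for 18 h, replated at 10,000 cells/well for 4 h, and then treated with ligand or vehicle in quadruplicate for 18 h. The readout was luciferase luminescence as fold over vehicle, reported as mean ± s.e.m. (n=4) from 2 independent experiments, one-way ANOVA.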

[3] = target: Nuclear receptor subfamily 4 group A member 2 (Homo sapiens) (UniProt P43354); assay: Modulation of full length human Nurr1 expressed in PC12 cells co-transfected with RXRalpha and luciferase reporter plasmid harboring NBRE response element assessed as increase in luciferase activity incubated for 18 hrs by luciferase-reporter gene assay; details: PC-12, filed as modulator, dose 0.0002-200 µM
Method in brief: (§3)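 PC12 cells were grown at 37°C and 5% CO2 in […] medium with 15% horse serum and 2.5% FBS. They were transfected with full-length Nurr1 (1 μg) plus full-length RXRα (1 μg) and 3xNBRE- or 3xNurRE-luciferase reporter (6 μg) for 18 h, then replated at 10,000 cells/well for 4 h. Ligand or vehicle (water, ethanol or DMSO) was added in quadruplicate for 18 h. Luminescence was read as fold change over vehicle. Results are mean ± s.e.m., n=4, from 2 independent experiments, analysed by one-way ANOVA against vehicle.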

[4] = target: Nuclear receptor subfamily 4 group A member 2 (Homo sapiens) (UniProt P43354); assay: Modulation of full length human Nurr1 expressed in PC12 cells co-transfected with luciferase reporter plasmid harboring NurRE response element assessed as increase in luciferase activity incubated for 18 hrs by luciferase-reporter gene assay; details: PC-12, filed as modulator, dose 0.002-200 µM
Method in brief: (§4)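 Here PC12 cells (FK-12 medium, 15% horse serum, 2.5% FBS, 37°C, 5% CO2) received full-length Nurr1 (2 μg) without RXRα, plus 3xNBRE- or 3xNurRE-luciferase reporter (6 μg), for 18 h. Cells were replated at 10,000/well for 4 h, then treated with ligand or vehicle in quadruplicate for 18 h. Luciferase luminescence was normalized to vehicle-treated cells. Results are mean ± s.e.m. (n=4) from 2 independent experiments, with one-way ANOVA against vehicle.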

[5] = target: Nuclear receptor subfamily 4 group A member 2 (Homo sapiens) (UniProt P43354); assay: Modulation of full length human Nurr1 expressed in PC12 cells co-transfected with luciferase reporter plasmid harboring NBRE response element assessed as increase in luciferase activity incubated for 18 hrs by luciferase-reporter gene assay; details: PC-12, filed as modulator, dose 0.002-200 µM; method in brief: as §4
[6] = target: Nuclear receptor subfamily 4 group A member 2 (Homo sapiens) (UniProt P43354); assay: Modulation of full length human Nurr1 expressed in HEK293T cells co-transfected with RXRalpha and luciferase reporter plasmid harboring NurRE response element assessed as increase in luciferase activity incubated for 18 hrs by luciferase-reporter gene assay; details: filed as modulator, dose 0.0002-200 µM; method in brief: as §1
[7] = target: Nuclear receptor subfamily 4 group A member 2 (Homo sapiens) (UniProt P43354); assay: Modulation of full length human Nurr1 expressed in SKNBE(2) cells co-transfected with RXRalpha and luciferase reporter plasmid harboring NBRE response element assessed as increase in luciferase activity incubated for 18 hrs by luciferase-reporter gene assay; details: SKNBE2, filed as modulator, dose 0.0002-200 µM; method in brief: as §2
PC-12 [8] = assay: Cytotoxicity in rat PC-12 cells assessed as reduction in cell viability at 0.02 to 200 uM incubated for 18 hrs by Cell Titer-Glo assay; details: pc-12, 18 h, dose 0.02-200 µM
Method in brief: (§5)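 Cells seeded at 1.5 million per 10-cm dish. Next day they were replated at 10,000 cells/well and rested 4 h. Ligand or vehicle (water, ethanol or DMSO, by ligand) was added in dose-response format in quadruplicate. After 18 h, viability was read by CellTiter-Glo luminescence. Data are mean ± s.e.m., generally representative of 2 independent experiments. One-way ANOVA versus vehicle.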

HEK293T = assay: Modulation of Gal4-fused VP16 expressed in HEK293T cells co-transfected with UAS repoter gene assessed as increase in luciferase activity at 0.02 to 200 uM incubated for 18 hrs by luciferase reporter gene assay; details: Human alphaherpesvirus 2, filed as modulator, dose 0.02-200 µM
Method in brief: (§6)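 Cells in 10-cm dishes were transfected with Gal4-VP16 expression plasmid (2 μg) plus 5xUAS-luciferase reporter (2 μg) for 18 h. They were replated at 10,000 cells/well for 4 h, then given ligand or vehicle (water, ethanol or DMSO) in quadruplicate for 18 h. Luciferase was read with Britelite Plus. Fold change is versus vehicle-treated cells, with one-way ANOVA versus vehicle.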

SKNBE2 = assay: Modulation of Gal4-fused VP16 expressed in SKNBE(2) cells co-transfected with UAS repoter gene assessed as increase in luciferase activity at 0.02 to 200 uM incubated for 18 hrs by luciferase reporter gene assay; details: Human alphaherpesvirus 2, filed as modulator, dose 0.02-200 µM; method in brief: as §6
PC-12 [9] = assay: Modulation of Gal4-fused VP16 expressed in PC12 cells co-transfected with UAS repoter gene assessed as increase in luciferase activity at 0.02 to 200 uM incubated for 18 hrs by luciferase reporter gene assay; details: Human alphaherpesvirus 2, filed as modulator, dose 0.02-200 µM; method in brief: as §6
[10] = target: Nuclear receptor subfamily 4 group A member 2 (Homo sapiens) (UniProt P43354); assay: Modulation of full length human Nurr1 expressed in HEK293T cells co-transfected with RXRalpha and luciferase reporter plasmid harboring NBRE response element assessed as increase in luciferase activity incubated for 18 hrs by luciferase-reporter gene assay; details: filed as modulator, dose 0.0002-200 µM; method in brief: as §1
[11] = target: Nuclear receptor subfamily 4 group A member 2 (Homo sapiens) (UniProt P43354); assay: Modulation of full length human Nurr1 expressed in SKNBE(2) cells co-transfected with luciferase reporter plasmid harboring NurRE response element assessed as increase in luciferase activity incubated for 18 hrs by luciferase-reporter gene assay; details: SKNBE2, filed as modulator, dose 0.002-200 µM
[12] = target: Nuclear receptor subfamily 4 group A member 2 (Homo sapiens) (UniProt P43354); assay: Modulation of full length human Nurr1 expressed in PC12 cells co-transfected with RXRalpha and luciferase reporter plasmid harboring NurRE response element assessed as increase in luciferase activity incubated for 18 hrs by luciferase-reporter gene assay; details: PC-12, filed as modulator, dose 0.0002-200 µM; method in brief: as §3
HEK-293T = assay: Cytotoxicity in human HEK293T cells assessed as reduction in cell viability at 0.02 to 200 uM incubated for 18 hrs by Cell Titer-Glo assay; details: dose 0.02-200 µM; method in brief: as §5
[13] = target: Nuclear receptor subfamily 4 group A member 2 (Homo sapiens) (UniProt P43354); assay: Modulation of full length human Nurr1 expressed in SKNBE(2) cells co-transfected with luciferase reporter plasmid harboring NBRE response element assessed as increase in luciferase activity incubated for 18 hrs by luciferase-reporter gene assay; details: SKNBE2, filed as modulator, dose 0.002-200 µM
[14] = target: Nuclear receptor subfamily 4 group A member 2 (Homo sapiens) (UniProt P43354); assay: Modulation of full length human Nurr1 expressed in HEK293T cells co-transfected with luciferase reporter plasmid harboring NBRE response element assessed as increase in luciferase activity incubated for 18 hrs by luciferase-reporter gene assay; details: filed as modulator, dose 0.002-200 µM; method in brief: as §1
SK-N-BE(2) = assay: Cytotoxicity in human SKNBE2 cells assessed as reduction in cell viability at 0.02 to 200 uM incubated for 18 hrs by Cell Titer-Glo assay; details: dose 0.02-200 µM; method in brief: as §5

Activity [1]: Dose-Dependent Effect
Activity [2]: Dose-Dependent Effect
Activity [3]: Dose-Dependent Effect
Activity [4]: Dose-Dependent Effect
Activity [5]: Dose-Dependent Effect
Activity [6]: Dose-Dependent Effect
Activity [7]: Dose-Dependent Effect
Activity [10]: Dose-Dependent Effect
Activity [11]: Dose-Dependent Effect
Activity [12]: Dose-Dependent Effect
Activity [13]: Dose-Dependent Effect
Activity [14]: Dose-Dependent Effect
SMILES: COc1ccc(-c2cc3onc(-c4ccccc4)c3c(=O)n2C)cc1
Activity (PC-12 [8]): Non-Toxic
Activity (HEK293T): Active
Activity (SKNBE2): Active
Activity (PC-12 [9]): Active
Activity (HEK-293T): Non-Toxic
Activity (SK-N-BE(2)): Non-Toxic

Reference: ChEMBL document CHEMBL5030505, “Assessment of NR4A Ligands That Directly Bind and Modulate the Orphan Nuclear Receptor Nurr1” (J Med Chem, 2020)
